Reference: paper PMC8273112 (ACS Infectious Diseases, 2021)
Structures can show the parent of a compound that is named as a salt. Where two headings read alike, the source gives them in different places.

Experiments:
[1] = test system: Plasmodium falciparum strain D6; test: SYBR Green growth inhibition assay, P. falciparum D6; type: cell-based; details: read-out: IC50 D6
[2] = test system: P. falciparum A6 (SB1-A6); test: SYBR Green growth inhibition assay, P. falciparum A6; type: cell-based, Plasmodium falciparum; details: read-out: IC50 A6, 72 h
Procedure, shortened: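 Asynchronous parasites grown in human erythrocytes in RPMI-1640 with HEPES, hypoxanthine and Albumax II under 5% O2/5% CO2/90% N2 at 37 °C. Test compound in 2-fold serial dilution from 20 μM, run in quadruplicate, at 2% hematocrit and 0.2% starting parasitemia for 72 h. SYBR Green I lysis dye added for ≥1 h in the dark. Fluorescence read at 497/520 nm, normalized to untreated wells and plotted against log concentration.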

[3] = test system: Plasmodium falciparum strain Dd2; test: SYBR Green growth inhibition assay, P. falciparum Dd2; type: cell-based
HepG2 cells = test: HepG2 cytotoxicity assay; type: cell-based, human; details: read-out: IC50 cytotoxicity, 24 h drug, 24 h recovery
[4] = test system: P. falciparum strain Tm90–C2B; test: SYBR Green growth inhibition assay, P. falciparum Tm90-C2B; type: cell-based, Plasmodium falciparum; details: read-out: IC50 Tm90–C2B
Procedure, shortened: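 Human erythrocytes (≤28 days old), 2% hematocrit, asynchronous culture at 0.2% initial parasitemia, in RPMI-1640 with HEPES, hypoxanthine, glucose, glutamine and Albumax II. 2-fold serial dilution starting at 20 μM, quadruplicate. Incubated 72 h at 37 °C under 5% O2/5% CO2/90% N2. SYBR Green I dye-detergent added for at least 1 h in the dark; fluorescence read at 497/520 nm, normalized to untreated wells, plotted against log concentration.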

Plasmodium yoelii [5] = test: Modified 4-day Peters test, murine malaria; type: in vivo, Plasmodium yoelii in mice; details: for P. yoelii ED90 / P. yoelii ED50: oral gavage days 1–4, parasitemia day 5, mice; for P. yoelii NRD (nonrecrudescence dose, cure dose): oral gavage up to 25 mg/kg/day, no parasites at day 30
[6] = Murine microsomal stability; type: in vitro ADME; details: mouse, pooled murine liver microsomes; for CLint scaled at 1 μM: pH 7.4; for half-life at 1 μM: pH 7.4, murine microsomal stability, t1/2, 1 μM, 0.5 mg/mL protein, 37 °C, 1 h, NADPH
HepG2 cytotoxicity assay = type: cell-based, human; details: human, HepG2 cells
Plasmodium yoelii [7] = details: at any dose level; no reference given; cited from earlier work
[8] = P. falciparum pan-sensitive strain D6, 72 h, average of two to four determinations
[9] = in-house derived mutant line resistant to respiratory antagonists
[10] = read-out: IC50 Dd2, multidrug-resistant P. falciparum strain Dd2, 72 h
[11] = multidrug-resistant clinical isolate also resistant to atovaquone, 72 h
[12] = Plasmodium falciparum, D6, 72 h
[13] = Plasmodium falciparum, DD2, 72 h, read-out: IC50 Dd2
[14] = Plasmodium falciparum, TM90, 72 h
[15] = Plasmodium falciparum, DD2, 48 h, read-out: IC50 Dd2, 48 h
[16] = Plasmodium falciparum, DD2, 72 h, read-out: IC50 Dd2, 72 h
[17] = Plasmodium falciparum, DD2, 96 h, read-out: IC50 Dd2, 96 h

| Molecule | IC50 [1, 8] | IC50 [2, 9] | IC50 [3, 10] | IC50 (HepG2 cells) | IC50 [4, 11] | IC50 [1, 12] | IC50 ([2]; Plasmodium falciparum) | IC50 [3, 13] | IC50 [4, 14] | other results |
| --- | --- | --- | --- | --- | --- | --- | --- | --- | --- | --- |
| 2,2′-Bis[(4-carbonamidophenyl)methylene]carbonimidic Dihydrazide Hydrochloride [Compound 30] | 527 nM | 516 nM | 405 nM | 42000 nM | 727 nM |  |  |  |  |  |
| Cl.N#Cc1cc(/C=N/NC(=N)N/N=C/c2ccc(F)c(C#N)c2)ccc1F [Compound 1, 2,2′-Bis[(3-cyano-4-fluorophenyl)methylene]carbonimidic Dihydrazide Hydrochloride] |  |  |  |  |  | 4 nM | 14 nM | 12 nM | 16 nM | P. yoelii ED90 (Plasmodium yoelii [5]): 0.28 mg/kg/day; CLint scaled at 1 μM [6]: 29.3 mL/min/kg; half-life at 1 μM [6]: > 150 min |
| Cl.N=C(N/N=C/c1ccc(OC(F)(F)F)cc1)N/N=C/c1ccc(OC(F)(F)F)cc1 [Compound 16, 2,2′-Bis[(4-trifluoromethoxyphenyl)methylene]carbonimidic Dihydrazide Hydrochloride] |  |  |  |  |  | 39 nM | 52 nM | 83 nM | 114 nM | IC50 [3, 15]: 410 nM; IC50 [3, 16]: 195 nM; IC50 [3, 17]: 192 nM; P. yoelii ED50 (Plasmodium yoelii [5]): 1.2 mg/kg/day; P. yoelii ED90 (Plasmodium yoelii [5]): 3.7 mg/kg/day; P. yoelii NRD (nonrecrudescence dose, cure dose) (Plasmodium yoelii [5]): 12.5 mg/kg/day; CLint scaled at 1 μM [6]: 31.7 mL/min/kg; half-life at 1 μM [6]: > 150 min |
| N=C(N/N=C/c1ccc(OC(F)F)cc1)N/N=C/c1ccc(OC(F)F)cc1 [Compound 18, 2,2′-Bis[(4-difluoromethoxyphenyl)methylene]carbonimidic Dihydrazide Hydrochloride] |  |  |  |  |  | 71 nM | 87 nM | 191 nM | 193 nM |  |
| N#Cc1ccccc1/C=N/NC(=N)N/N=C/c1ccccc1C#N [Compound 20, 2,2′-Bis[(2-cyanophenyl)methylene]carbonimidic Dihydrazide Hydrochloride] |  |  |  |  |  | 1020 nM | 969 nM | 2100 nM | 1990 nM |  |
| Cl.N#Cc1cccc(/C=N/NC(=N)N/N=C/c2cccc(C#N)c2)c1 [Compound 21, 2,2′-Bis[(3-cyanophenyl)methylene]carbonimidic Dihydrazide Hydrochloride] |  |  |  |  |  | 7 nM | 24 nM | 20 nM | 31 nM | IC50 [3, 15]: 31 nM; IC50 [3, 16]: 21 nM; IC50 [3, 17]: 22 nM; P. yoelii ED50 (Plasmodium yoelii [5]): 7.1 mg/kg/day; P. yoelii ED90 (Plasmodium yoelii [5]): 9.4 mg/kg/day; P. yoelii NRD (nonrecrudescence dose, cure dose) (Plasmodium yoelii [5]): >25 mg/kg/day; CLint scaled at 1 μM [6]: 93.8 mL/min/kg; half-life at 1 μM [6]: 58.2 min |
| Cl.N#Cc1ccc(C=NNC(=N)NN=Cc2ccc(C#N)cc2)cc1 [Compound 22, 2,2′-Bis[(4-cyanophenyl)methylene]carbonimidic Dihydrazide Hydrochloride] |  |  |  |  |  | 58 nM | 76 nM | 166 nM | 312 nM | IC50 at 24 h (HepG2 cytotoxicity assay): > 200000 nM; P. yoelii ED50 (Plasmodium yoelii [5]): 2.7 mg/kg/day; P. yoelii ED90 (Plasmodium yoelii [5]): 7.7 mg/kg/day; P. yoelii NRD (nonrecrudescence dose, cure dose) (Plasmodium yoelii [5]): >25 mg/kg/day |
| N=C(N/N=C/c1ccccc1)N/N=C/c1ccccc1 [Compound 24, 2,2′-Bis(phenylmethylene)carbonimidic Dihydrazide Hydrochloride] |  |  |  |  |  | 705 nM | 581 nM | 4300 nM | > 5000 nM |  |
| N=C(NN=Cc1ccc(O)cc1)NN=Cc1ccc(O)cc1 [Compound 25, 2,2′-Bis[(4-phenol)methylene]carbonimidic Dihydrazide Hydrochloride] | 143 nM | 278 nM | 240 nM | 39000 nM | 286 nM |  |  |  |  |  |
| N=C(NN=Cc1ccc(-c2ccccc2)cc1)NN=Cc1ccc(-c2ccccc2)cc1 [Compound 26, 2,2′-Bis[(4-diphenyl)methylene]carbonimidic Dihydrazide Hydrochloride] | 15 nM | 33 nM | 87 nM | > 200000 nM | 71 nM |  |  |  |  |  |
| N=C(NN=Cc1ccc([N+](=O)[O-])cc1)NN=Cc1ccc([N+](=O)[O-])cc1 [Compound 27, 2,2′-Bis[(4-nitrophenyl)methylene]carbonimidic Dihydrazide Hydrochloride] |  |  |  |  |  | 96 nM | 85 nM | 198 nM | 247 nM | IC50 at 24 h (HepG2 cytotoxicity assay): > 200000 nM |
| CN(C)c1ccc(/C=N/NC(=N)N/N=C/c2ccc(N(C)C)cc2)cc1 [Compound 28, 2,2′-Bis[(4-dimethylaminophenyl)methylene]carbonimidic Dihydrazide Hydrochloride] |  |  |  |  |  | 118 nM | 122 nM | 264 nM | 213 nM |  |
| N=C(NN=Cc1ccc(C(=O)O)cc1)NN=Cc1ccc(C(=O)O)cc1 [Compound 29, 2,2′-Bis[(phenyl-4-carbonate)methylene]carbonimidic Dihydrazide Hydrochloride] | > 5000 nM | > 5000 nM | > 5000 nM | > 200000 nM | > 5000 nM |  |  |  |  |  |
| N=C(NN=Cc1ccc(S(N)(=O)=O)cc1)NN=Cc1ccc(S(N)(=O)=O)cc1 [Compound 31, 2,2′-Bis[(4-sulphonamidophenyl)methylene]carbonimidic Dihydrazide Hydrochloride] | > 5000 nM | > 5000 nM | > 5000 nM | > 200000 nM | > 5000 nM |  |  |  |  |  |
| N=C(N/N=C/c1ccc(N2CCOCC2)cc1)N/N=C/c1ccc(N2CCOCC2)cc1 [Compound 33, 2,2′-Bis[(4-morpholinophenyl)methylene]carbonimidic Dihydrazide Hydrochloride] |  |  |  |  |  | 131 nM | 116 nM | 329 nM | 295 nM |  |
| N=C(NN=Cc1cccc(-n2cnnn2)c1)NN=Cc1cccc(-n2cnnn2)c1 [Compound 34, 2,2′-Bis[(3-tetrazole-1-phenyl)methylene]carbonimidic Dihydrazide Hydrochloride] | 1640 nM | 4790 nM | > 5000 nM | 107000 nM | > 5000 nM |  |  |  |  |  |
| N=C(NN=Cc1ccc(-n2cnnn2)cc1)NN=Cc1ccc(-n2cnnn2)cc1 [Compound 35, 2,2′-Bis[(4-tetrazole-1-phenyl)methylene]carbonimidic Dihydrazide Hydrochloride] | 838 nM | > 5000 nM | > 5000 nM | > 200000 nM | > 5000 nM |  |  |  |  |  |
| N=C(NN=Cc1ccc2c(c1)OC(F)(F)O2)NN=Cc1ccc2c(c1)OC(F)(F)O2 [Compound 36, 2,2′-Bis{[4-(2,2-difluoro-2,3-dioxazolo)]phenyl}methylene]carbonimidic Dihydrazide Hydrochloride] | 250 nM | 235 nM | 800 nM | > 200000 nM | 905 nM |  |  |  |  |  |
| N=C(N/N=C/c1ccccc1)N/N=C/c1ccccc1F [Compound 38, 2-(Phenylmethylene)-2′-[(2-Fluorophenyl)methylene]carbonimidic Dihydrazide Hydrochloride] |  |  |  |  |  | 1030 nM | 833 nM | 2200 nM | > 5000 nM |  |
| O=C1C(O)=C([C@H]2CC[C@H](c3ccc(Cl)cc3)CC2)C(=O)c2ccccc21 [atovaquone, reference compound] |  |  |  |  |  | < 1 nM | > 5000 nM | < 1 nM | > 5000 nM | IC50 at 24 h (HepG2 cytotoxicity assay): 72000 nM |
| CCN(CC)CCCC(C)Nc1ccnc2cc(Cl)ccc12 (centres unmarked) [chloroquine, reference compound] |  |  |  |  |  |  | 16 nM | 70 nM | 297 nM | cure in P. yoelii model (Plasmodium yoelii [7]): not curative; IC50 at 24 h (HepG2 cytotoxicity assay): 181000 nM |
| O=C(c1ccc(F)cc1)C1CCN(CCn2c(=O)[nH]c3ccccc3c2=O)CC1 [ketanserin, reference compound] |  |  |  |  |  |  |  |  |  | half-life at 1 μM [6]: 14.5 min |
